Results taken from ChEMBL document CHEMBL1649065, “Solomonsterols A and B from Theonella swinhoei. The first example of C-24 and C-23 sulfated sterols from a marine source endowed with a PXR agonistic activity” (J Med Chem, 2011).
The source made the active and inactive calls. The rule behind the calls is not given here.

Legend:
[1] = target: T1, Nuclear receptor subfamily 1 group I member 2 (Homo sapiens, UniProt O75469); assay: Induction of PXR-mediated MDR1 gene expression in human HepG2 cells at 50 uM by RT-PCR analysis; type: cell-based; settings: hepg2, 50 µM
T1 sequence (O75469 whole entry): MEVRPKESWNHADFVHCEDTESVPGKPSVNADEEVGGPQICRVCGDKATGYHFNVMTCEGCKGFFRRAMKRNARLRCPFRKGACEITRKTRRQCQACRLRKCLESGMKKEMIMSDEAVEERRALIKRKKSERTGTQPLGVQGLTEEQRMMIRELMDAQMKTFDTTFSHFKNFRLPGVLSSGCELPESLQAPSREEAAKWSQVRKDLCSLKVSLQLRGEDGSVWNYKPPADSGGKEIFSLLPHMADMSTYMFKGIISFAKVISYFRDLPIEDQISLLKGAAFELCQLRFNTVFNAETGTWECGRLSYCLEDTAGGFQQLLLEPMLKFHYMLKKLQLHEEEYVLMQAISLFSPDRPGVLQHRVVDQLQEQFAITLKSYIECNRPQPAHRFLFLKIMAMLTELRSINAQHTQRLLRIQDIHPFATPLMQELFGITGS
Outline: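 HepG2 hepatocytes treated with compound; mRNA quantified by SYBR Green real-time PCR in triplicate, CT normalised to GAPDH, relative expression computed as 2^-ΔΔCT.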

RAW264.7 [2] = assay: Immunomodulatory activity in mouse RAW264.7 cells assessed as inhibition of IL1-beta mRNA expression at 50 uM by RT-PCR analysis; type: functional
Outline: (§1)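 RAW264.7 macrophages incubated 24 h with 10 and 50 μM plus bacterial LPS; total RNA extracted with TRIZOL, 50 ng template amplified by SYBR Green real-time PCR (0.2 μM each primer, 40 cycles), triplicate reactions; CT normalised to GAPDH, relative expression as 2^-ΔΔCT.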

RAW264.7 [3] = assay: Cytotoxicity against mouse RAW264.7 cells at 10 to 50 uM; type: cell-based; settings: raw264.7, 50 µM
Outline: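 Murine macrophages exposed to 10 and 50 μM in presence of bacterial LPS; at end of experiment viability scored by trypan blue exclusion.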

[4] = target: T2, PXR (nuclear receptor subfamily 1 group I member 2) (Homo sapiens, UniProt O75469); assay: Transactivation of PXR in human HepG2 cells assessed as induction of luciferase activity at 50 uM by luciferase reporter gene assay relative to control; settings: read-out: FC
T2 sequence (O75469 whole entry): T1 sequence (O75469 whole entry)

RAW264.7 [5] = assay: Immunomodulatory activity in mouse RAW264.7 cells assessed as effect on TNFalpha mRNA expression at 10 to 50 uM by RT-PCR analysis; type: functional, cell-based; outline: as §1

| SMILES | Activity [1] | inhibition at 50 µM (RAW264.7 [2]) [%] | Activity (RAW264.7 [3]) | fold induction at 50 µM [4] | Activity (RAW264.7 [5]) |
| --- | --- | --- | --- | --- | --- |
| C[C@H](CCOS(=O)(=O)[O-])[C@H]1CC[C@H]2[C@@H]3CC[C@H]4C[C@H](OS(=O)(=O)[O-])[C@@H](OS(=O)(=O)[O-])C[C@]4(C)[C@H]3CC[C@]12C.[Na+].[Na+].[Na+] [SOLOMONSTEROL B] | Active | 50 | Non-toxic | 4 | inactive |
| C[C@H](CCCOS(=O)(=O)[O-])[C@H]1CC[C@H]2[C@@H]3CC[C@H]4C[C@H](OS(=O)(=O)[O-])[C@@H](OS(=O)(=O)[O-])C[C@]4(C)[C@H]3CC[C@]12C.[Na+].[Na+].[Na+] [SOLOMONSTEROL A] | Active | 50 | Non-toxic | 4 | inactive |
